ChEMBL document CHEMBL1142117, “Triterpene saponins from Bacopa monnieri and their antidepressant effects in two mice models” (2007)
Activity calls are given as the source filed them. The calls are words filed in the database; no cut-off is given here.

Experiments:
[1] = test system: Mus musculus; experiment: Spontaneous motor activity in ICR mouse at 50 mg/kg, po; assay type: functional, organism-based; design: dose 50 mg/kg
Method in brief: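 Locomotion of male ICR mice measured 1 h after day-5 oral dose (0.3% CMCNa suspension, daily for 5 days) with an automated activity meter in an open field (35 cm diameter); 3 min adaptation, then counts over 6 min; n=10; means ± SEM compared with vehicle by ANOVA/Dunnett.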

[2] = test system: Mus musculus; experiment: Antidepressant activity in ICR mouse assessed as reduction of immobility time at 50 mg/kg, po after 5 days by forced swimming test; assay type: functional; design: scale not given: the % may be the effect or the level left
Method in brief: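 Male ICR mice (18-22 g), housed a week on 12:12 h light-dark cycle; saponins suspended in 0.3% CMCNa, given orally once daily for 5 days; vehicle controls 5 days, fluoxetine (10 mg/kg) once on day 5. 1 h after last dose, mouse placed in water (24 °C, 10 cm deep) 6 min; immobility scored over final 4 min by blinded observer; n=10; means ± SEM, ANOVA/Dunnett.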

[3] = test system: Mus musculus; experiment: Antidepressant activity in ICR mouse assessed as reduction of immobility time at 50 mg/kg, po after 5 days by tail suspension test; assay type: functional; design: scale not given: the % may be the effect or the level left
Method in brief: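 Male ICR mice (18-22 g); compounds in 0.3% CMCNa dosed orally daily for 5 days, fluoxetine (10 mg/kg) once on day 5, vehicle group 5 days. One hour after day-5 dose, mouse hung by tail from lever 30 cm high for 6 min; immobility in later 4 min recorded by observer; n=10; one-way ANOVA then Dunnett's t-test.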

| Compound | Activity [1] | Activity [2] [%] | Activity [3] [%] |
| --- | --- | --- | --- |
| CC(C)=C[C@@H]1CO[C@]23C[C@@]4(CO2)[C@@H](CC[C@@H]2[C@@]5(C)CC[C@H](O[C@H]6OC[C@H](O)[C@H](O[C@H]7O[C@H](CO)[C@H](O)[C@H](O)[C@H]7O)[C@H]6O[C@@H]6O[C@@H](CO)[C@H](O)[C@H]6O)C(C)(C)[C@@H]5CC[C@]24C)[C@H]3[C@@]1(C)O [BACOPASAPONSIN C] | inactive | 63 | 47 |
| CC(C)=C[C@@H]1CO[C@]23C[C@@]4(CO2)[C@@H](CC[C@@H]2[C@@]5(C)CC[C@H](O[C@H]6OC[C@H](O)[C@H](O[C@H]7O[C@H](COS(=O)(=O)O)[C@@H](O)[C@H](O)[C@H]7O)[C@H]6O[C@@H]6O[C@@H](CO)[C@H](O)[C@H]6O)C(C)(C)[C@@H]5CC[C@]24C)[C@H]3[C@@]1(C)O [BACOPASIDE I] | inactive | 75 | 61 |
| CC(C)=CC1C[C@](C)(O)[C@@H]2[C@@H]3CC[C@@H]4[C@@]5(C)CC[C@H](O[C@@H]6OC[C@H](O)[C@H](O[C@@H]7O[C@H](CO)[C@@H](O)[C@H](O)[C@H]7O)[C@H]6O[C@@H]6O[C@@H](CO)[C@H](O)[C@H]6O)C(C)(C)[C@@H]5CC[C@@]4(C)[C@]34CO[C@@]2(C4)O1 (some centres undefined) [BACOPASIDE VII] | inactive | 20 | 8 |
